High-throughput results as filed in PubChem.
In the library only some 4.2% were active in any assay of this set; here they are far more common.
Autophagy mod – autophagy modulation, high-content screen | calls only at 10 µM (by protocol) | hit rate 0.98% among 190,000 | MEF GFP-LC3 puncta imaging; test concentration mostly 10 µM;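 active means percentage of spot-positive cells more than 3 SD above its plate mean, without a fluorescence outlier flag or 80% toxicity; inconclusive means no clear call, values can overlap the other calls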;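 further: spot-positive cell cutoff set from DMSO-treated cells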
Insulin prom up – MIN6 insulin promoter up-regulation | MIN6 insulin promoter-GFP reporter, high-content imaging; stronger effect = higher value | z-score at 5 µM | hit rate 0.3% among 190,000;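 active means z-score above 3 at 5 µM with at least 500 cells counted in the well; inconclusive means wells under 500 cells, flagged as cytotoxic or low count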
WT yeast gro inh – growth inhibition of WT yeast, mitochondrial fusion screen. mitochondrial fusion phenotypic screen, WT strain. inhibition, % at 10 µM. hit rate 2.1% among 190,000; in the data active means inhibition above about 58%; tested in S. cerevisiae
SKKanGAS inh – inhibitors of SKKanGAS S. pyogenes growth in kanamycin (SK-promoter or general growth effect). BacTiter-Glo, 6 h. inhibition, % at 7.5 µM. AID 1662. hit rate 1.3% among 300,000;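 active means mean replicate score, as percent of positive control median, at least 50; inconclusive means mean below 50 but one replicate at or above 50; inactive means mean and every replicate below 50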;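 further: strain carries kanamycin resistance gene driven by streptokinase promoter and grows in 40 µg/ml kanamycin; loss of luminescence reflects streptokinase promoter inhibition or plain growth inhibition; 0% = median of DMSO wells and 100% = positive control at its reference dose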
KCC2 mod – modulates chloride dependent transport by human KCC2. B-score of Tl+ flux slope (higher = more flux/activation; lower = inhibition) at 10 µM. hit rate 2.2% among 190,000. AID 1456. KCC2 cells, thallium flux FluoZin-2 fluorescence;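 active means thallium flux slope and its plate-corrected score both differing from the plate sample mean at a set confidence after two filtering rounds, in either direction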;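 further: slope of fluorescence scaled to starting intensity during 10 to 20 s after thallium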
Rad51 HR inh – blocks human Rad51 in homologous recombination | Q06609 | hRad51 DNA strand exchange, fluorescence dequenching | inhibition, % at 10 µM | hit rate 0.085% among 200,000 | AID 1385;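 active means inhibition above 40% at the single screening dose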;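 further: 0% = DMSO control wells and 100% = blanks with heterologous ssDNA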
Target sequence (Q06609 whole entry, looked up): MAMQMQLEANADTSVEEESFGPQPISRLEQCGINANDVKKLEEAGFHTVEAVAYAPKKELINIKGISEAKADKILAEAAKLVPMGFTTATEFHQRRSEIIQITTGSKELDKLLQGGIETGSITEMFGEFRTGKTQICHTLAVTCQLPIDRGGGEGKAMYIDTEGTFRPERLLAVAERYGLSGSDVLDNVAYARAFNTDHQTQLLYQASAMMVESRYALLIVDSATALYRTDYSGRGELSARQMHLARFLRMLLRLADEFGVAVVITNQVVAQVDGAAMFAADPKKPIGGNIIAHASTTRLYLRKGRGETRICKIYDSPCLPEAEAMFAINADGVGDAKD
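Material: Human Rad51 nucleoprotein filaments preassembled on unlabelled ssDNA | Also added: Labelled 47-mer dsDNA for strand exchange | Dosing: Single dose, 10 µM final compound | Schedule: 30-min compound preincubation and 15-min exchange, both room temperature | Technique: Fluorescence dequenching at 485/520 nm | Measure: Percent inhibition relative to plate controls and blanks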
* = called active by the depositor.

For CN(C)C(=O)C12CCC(C)(c3nc4ccccc4nc31)C2(C)C (stereo not drawn) the results were Autophagy mod inactive, Insulin prom up 3.42*, WT yeast gro inh -0.2, SKKanGAS inh -9.3, KCC2 mod 0.306 and Rad51 HR inh -9.5.
Screening Cc1c(NC(=S)NC(=O)c2ccco2)cccc1-c1nc2ncccc2o1 returned Autophagy mod inactive, Insulin prom up -0.1, WT yeast gro inh -5.4, SKKanGAS inh 7.5, KCC2 mod 13* and Rad51 HR inh -0.3.
COC(=O)C1=NN(C(=O)c2cccc(Br)c2)C(O)(c2ccc(Cl)cc2)C1 (stereo not drawn) was read as Autophagy mod inactive, Insulin prom up 0.17, WT yeast gro inh 48.0, SKKanGAS inh 86.0*, KCC2 mod 92.3* and Rad51 HR inh -115.1.
Screening CCOC(=O)c1ccc(N2CCOCC2)c(NC(=O)c2c(-c3ccccc3)noc2C)c1 returned Insulin prom up -0.23, SKKanGAS inh 2.0, KCC2 mod -1.1 and Rad51 HR inh -12.2.
`CCOC(=O)c1ccc(NC(=O)c2nn(CC)cc2Br)cc1` gave Autophagy mod inactive, Insulin prom up 0.73, WT yeast gro inh 3.4, SKKanGAS inh -9.6, KCC2 mod -1.23 and Rad51 HR inh -0.8.
Screening CC(C)NC(=S)N/N=C/C1=CCC2CC1C2(C)C (stereo not drawn) returned Autophagy mod inactive, Insulin prom up -0.16, WT yeast gro inh 72.8*, SKKanGAS inh 19.8, KCC2 mod -0.00641 and Rad51 HR inh -4.9.
Screening CCN(C(=O)CCS(=O)(=O)c1cccc2nonc12)c1ccc(C)c(C)c1 returned SKKanGAS inh -0.9.
CCN1C/C(=C\c2cccc([N+](=O)[O-])c2)C(=O)/C(=C/c2cccc([N+](=O)[O-])c2)C1 was read as Autophagy mod inactive, Insulin prom up 0.84, WT yeast gro inh 64.9*, KCC2 mod -0.177 and Rad51 HR inh 7.2.
Cc1ccccc1OCC(=O)N/N=C/C=C/c1ccccc1 was read as Autophagy mod inactive, Insulin prom up 0.08, WT yeast gro inh 7.5, SKKanGAS inh -4.9, KCC2 mod -1.01 and Rad51 HR inh 27.4.
Screening Cc1ccc(N2CC(C(=O)N3CCC(C(=O)Nc4ccc(Br)cc4)CC3)CC2=O)cc1 (stereo not drawn) returned SKKanGAS inh 4.9.
`O=C(Nc1nnc(-c2ccc(Cl)cc2)o1)c1cccc(N2C(=O)CCC2=O)c1` gave Autophagy mod inactive, Insulin prom up -0.15, WT yeast gro inh 36.4, SKKanGAS inh 69.5*, KCC2 mod 17.4* and Rad51 HR inh -6.2.
`Cc1ccc(NC2CCCN(C(=O)c3ccc4[nH]ccc4c3)C2)cc1C` (stereo not drawn) gave SKKanGAS inh 3.9.
`O=C(NCc1cccs1)c1ccc(N2CCCCC2)nc1` gave Autophagy mod inactive, Insulin prom up 3.41*, WT yeast gro inh 5.7, SKKanGAS inh -3.8, KCC2 mod -0.00835 and Rad51 HR inh 2.0.
For CCc1ccc(NC(=O)c2ccccc2SC)cc1 the results were Autophagy mod inactive, Insulin prom up 0.52, WT yeast gro inh 3.6, SKKanGAS inh 7.5, KCC2 mod -0.557 and Rad51 HR inh 0.1.
`CCOC(=O)Cc1csc(NC(=O)c2ccc(OC)c(OC)c2)n1` gave Autophagy mod inactive, Insulin prom up -0.32, WT yeast gro inh 40.4, SKKanGAS inh 0.5, KCC2 mod -0.0054 and Rad51 HR inh -8.3.
Screening COc1ccc2ccccc2c1/C=N/NC(=O)c1cccc([N+](=O)[O-])c1 returned SKKanGAS inh 0.5.
Screening CCOC(=O)c1c(C)[nH]c(C)c1C(=O)CSc1nnc(-c2ccncc2)n1C returned Autophagy mod inactive, Insulin prom up -0.11, WT yeast gro inh 65.1*, SKKanGAS inh 1.6 and KCC2 mod -0.421.
`Cc1cccc(S(=O)(=O)Nc2ccc(C)c3c2OC(C)(C)C3)c1` gave Autophagy mod active, Insulin prom up -0.82, WT yeast gro inh 7.6, SKKanGAS inh 8.3 and Rad51 HR inh 2.8.
For CC(C)CC(=O)N1CCN(c2ccc(NC(=O)c3ccco3)cc2)CC1 the results were SKKanGAS inh 0.1.
Screening COc1ccc(/C=C/C(=O)NCCSCc2ccco2)cc1OC returned Insulin prom up -0.25, SKKanGAS inh 2.9, KCC2 mod -0.0441 and Rad51 HR inh -5.5.
`Cc1oc2c(c1C(=O)c1ccc(Cl)cc1)C(=O)C(=O)c1ccccc1-2` gave Autophagy mod inactive, Insulin prom up 0.05, WT yeast gro inh 79.9*, SKKanGAS inh 75.3* and KCC2 mod 0.299.
For O=C1/C(=C/c2ccc(N3CCOCC3)o2)SC(=Nc2ccccc2)N1CCc1c[nH]c2ccccc12 the results were Autophagy mod active, WT yeast gro inh 56.7, SKKanGAS inh 24.5, KCC2 mod -1.59 and Rad51 HR inh inactive.
For COc1ccccc1N1CCN(C(=O)c2coc(=O)c(Br)c2)CC1 the results were Insulin prom up -0.15, SKKanGAS inh 9.8, KCC2 mod -1.14 and Rad51 HR inh -8.5.
For CCN(C(=O)COC(=O)CCC(=O)c1cccs1)c1c(N)n(Cc2ccccc2)c(=O)[nH]c1=O the results were SKKanGAS inh 13.5.
Screening O=C(OCCN1C(=O)c2cccc3c(N4CCOCC4)ccc(c23)C1=O)c1cccc(Cl)c1 returned Autophagy mod active, Insulin prom up 1.48, WT yeast gro inh 12.5, SKKanGAS inh 12.5, KCC2 mod inactive and Rad51 HR inh -482.9.
For COc1ccccc1CN1CC(C(=O)N2CCC(C(=O)c3ccccc3)CC2)CCC1=O (stereo not drawn) the results were SKKanGAS inh -4.0.
COC(=O)/C=C1\SC(N2CCOCC2)=C(c2ccc(OC)cc2)C1=O was read as Autophagy mod inactive, Insulin prom up -1.13, WT yeast gro inh 12.8 and SKKanGAS inh 1.7.
Screening Cn1c(O)c(N=NC(=O)c2ccccc2O)c2ccccc21 returned Autophagy mod inactive, Insulin prom up -0.36, WT yeast gro inh 9.3, SKKanGAS inh 26.1, KCC2 mod -0.33 and Rad51 HR inh -3.8.
For COc1ccccc1S(=O)(=O)Cc1ccc(C(=O)N2CCCC2)o1 the results were Autophagy mod inactive, Insulin prom up 1.04, WT yeast gro inh 8.6, SKKanGAS inh 3.7, KCC2 mod 0.452 and Rad51 HR inh -14.1.
O=C(O)c1cc([N+](=O)[O-])ccc1NCCCc1ccccc1 was read as SKKanGAS inh 24.9 and Rad51 HR inh -3.7.
Screening COc1cc2c(cc1NC(=O)/C=C/c1ccccc1)oc1ccccc12 returned Autophagy mod active, Insulin prom up -0.55, WT yeast gro inh 12.6, SKKanGAS inh -17.9 and Rad51 HR inh -11.1.
Cc1cccc(-c2cc3nc4c(c(N5CCOCC5)n3n2)CCCC4)c1 was read as Autophagy mod inactive, Insulin prom up -0.43, WT yeast gro inh 69.3*, SKKanGAS inh 31.8, KCC2 mod 0.0284 and Rad51 HR inh 1.2.
Screening CCOC(=O)c1cnn(-c2nc(-c3ccccc3)cs2)c1C(F)(F)F returned Autophagy mod inactive, Insulin prom up -0.38, WT yeast gro inh 22.2, SKKanGAS inh 70.7* and Rad51 HR inh 10.8.
Screening CN(C)c1nc(N(C)C)nc(N2CCCCC2)n1 returned Autophagy mod inactive, Insulin prom up 0.93, WT yeast gro inh 12.3, SKKanGAS inh 1.2, KCC2 mod -0.0537 and Rad51 HR inh 1.6.
